An excerpt weighted towards active compounds, which were near 2% of everything screened.
DNMT1 inh – DNMT1 (human) enzyme inhibition; P26358; 0.83% of 360,000 active; AID 588458; inhibition (reported as % activation of signal), % at 10 µM; DNMT1 molecular beacon, Hinp1I cleavage, fluorescence; in the data active means inhibition above about 50%
LMPTP inh – blocks human LMPTP phosphatase. 0.22% of 360,000 active. P24666. recombinant LMPTP-A, OMFP fluorogenic substrate, fluorescence intensity. inhibition, % at 20 µM;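 active means compounds that cut the enzyme signal by at least half of the control window in the single-dose screen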;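 further: plate controls were DMSO wells with enzyme plus substrate for no effect and substrate without enzyme for full effect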
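Test system: LMPTP-A phosphatase enzyme. Amount: LMPTP-A at 0.625 nM final in the reaction. Reagent: OMFP substrate, 400 µM final. Times: 50 min at room temperature. Signal: endpoint fluorescence intensity from OMFP dephosphorylation. Read-out basis: % inhibition. Benchmarks: no-enzyme and uninhibited controls.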
Rpn11 block – Rpn11 (human) deubiquitinase inhibition; AID 588493; inhibition, % at 20 µM; O00487; human 26S proteasome, Ub4-pepOG fluorescence polarization; 20S core pre-blocked with epoxomicin; 0.59% of 360,000 active;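 active means inhibition at 20 µM, scaled to each plate's controls, above about 33%, limit read from the data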
Scp-1 inhibitor – blocks human Scp-1 phosphatase activity; 0.88% of 340,000 active; AID 493091; Q9GZU7; inhibition, % at 20 µM; Recombinant Scp1, phosphopeptide, malachite green phosphate absorbance;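 active means inhibition above about 50% at 20 µM, limit read from the data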;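 further: plate controls were DMSO wells with enzyme for no effect and wells lacking enzyme for full effect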
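Material: truncated SCP-1 phosphatase (76-261aa) / Buffer or medium: 50 mM Tris acetate pH 5.5, 0.005% Tween-20, 10 mM MgCl2 / Compound dosing: one concentration, 20 µM, with 1.0% DMSO / Incubation: 45 min room-temperature reaction, 5 min colour, 30 min stabiliser / Detection: colorimetric free-phosphate detection, absorbance 630 nm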
STEP block – blocks human striatal-enriched tyrosine phosphatase; P54829; inhibition, % at 20 µM; recombinant STEP, OMFP fluorogenic substrate, fluorescence; 0.25% of 360,000 active;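 active means inhibition at 20 µM, scaled per plate between control wells, above about 37%, limit read from the data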;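 further: 0% = DMSO with enzyme and substrate and 100% = substrate only without enzyme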
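material = STEP tyrosine phosphatase | reagent = fluorogenic phosphatase substrate OMFP at 25 µM final | doses = single compound dose of 20 µM, 1% DMSO final | schedule = 20 min reaction, room temperature, in the dark | measured by = fluorescence, 480/540 nm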
Scp1 confirm – Scp-1 (human) inhibition, single-dose confirmed | AID 540281 | inhibition, % at 20 µM | recombinant SCP-1 catalytic domain, phosphate release, malachite green absorbance | shares compounds with Scp-1 inhibitor | 61% of 2,500 active;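 further: plate controls were DMSO with enzyme for no effect and buffer wells lacking enzyme for full effect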
MG interference – colorimetric interference in Scp-1 counter-screen. shares compounds with Scp-1 inhibitor. Colorimetric interference counterscreen, malachite green absorbance 630 nm. apparent inhibition (interference), % at 20 µM. 2,500 tested, under 10 active;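 further: compounds added after enzyme reaction finished so only phosphate colour detection is probed; plate controls were DMSO wells with completed Scp-1 reaction for no effect and substrate wells lacking enzyme for full effect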
Scp1 DSF – binds human Scp-1, shifting its melting temperature; shares compounds with Scp-1 inhibitor; Recombinant SCP1, Sypro Orange thermal shift Tm; thermal shift relative to vanadate control, % at 40 µM; 25% of 1,500 active;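 active means substances whose mean melting-temperature shift, as a percentage of the reference inhibitor's shift, reaches about 5.3%, limit read from the data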;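 further: 0% = Tm of DMSO wells and 100% = Tm with sodium orthovanadate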
* = called active by the depositor; / = no result shown.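 How the source made its calls, unless noted: active means inhibition of at least 30% at 20 µM; inactive means the rest.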

SMILES	DNMT1 inh	LMPTP inh	Rpn11 block	Scp-1 inhibitor	STEP block	Scp1 confirm	MG interference	others
COc1ccc(/C=C2\SC(=S)N(CCCC(=O)Nc3ccc(O)cc3)C2=O)cc1	-14	0	0	-11	-3	/	/
COc1ccc(-c2c(C#Cc3ccsc3)c3ccccc3n2C)cc1	32	51*	-8	46	0	/	/
O=C(COC(=O)c1cccnc1Cl)NCc1ccco1	1	-1	-13	92*	0	70*	-10	Scp1 DSF=-11
O=C1N=c2ccccc2=C1c1sc(Nc2cccc(O)c2)nc1O	-4	16	8	20	12	/	/
Nc1cc(=O)[nH]c(SCC(=O)Nc2cc(Cl)cc(Cl)c2)n1	-7	-1	3	-11	-1	-6	-3
O=c1oc2ccccc2c2[nH]ccc12	1	1	4	1	-2	/	/
C=CCN1CCC(=O)C(C(=O)OCC)=C1C(=O)OCC	3	-1	-2	-8	0	/	/
Cc1ccc(CN2C(=O)N/C(=C/c3ccc(-c4ccc(C(=O)O)cc4)o3)C2=O)cc1	42	4	7	59*	7	48*	-11	Scp1 DSF=4
Cc1cc(C)n2c(SC/C(O)=C(\C#N)c3nc4ccccc4[nH]3)nnc2n1	49	17	11	76*	0	63*	-5	Scp1 DSF=11*
CSc1nc2nccc(-c3ccc(Oc4ccccc4)cc3)n2n1	-1	0	-1	1	-2	/	/
Cc1ccc(C(=O)N2CCN(S(=O)(=O)c3cc(Br)ccc3Br)CC2)o1	4	0	-2	68*	2	19	0
COc1ccc(S(=O)(=O)N(C)C[C@H]2Oc3c(cccc3N(C)C)C(=O)N([C@H](C)CO)C[C@@H]2C)cc1	4	-1	-4	1	-1	/	/
CC/C(=N\NC(=O)CNC(=O)/C=C/c1ccco1)c1ccccc1	10	0	0	94*	0	15	-6
COCOc1cccc(CN2CCC2(C)C(=O)Nc2cc(OC)ccc2OC)c1 (stereo unspecified)	-7	1	0	/	3	/	/
CC(C)c1c(C#N)c(N)nc(SCC(=O)c2cc3ccccc3oc2=O)c1C#N	24	0	-1	-5	2	/	/
C[C@@H]1CN([C@@H](C)CO)C(=O)c2cc(-c3ccccc3F)cnc2O[C@H]1CN(C)Cc1cccc(F)c1	1	-4	-7	/	0	/	/
COc1ccc(/C(C)=N/NC(=O)CNC(=O)/C=C\c2ccco2)cc1	19	-1	-9	82*	0	64*	-12	Scp1 DSF=-6
Cn1c(SCC(=O)NCc2ccco2)nnc1-c1ccc(S(=O)(=O)N2CCOCC2)cc1	13	0	-8	65*	2	49*	-17	Scp1 DSF=-4
O=C(Nc1cccc(-c2nc3ncccc3o2)c1)c1cc2ccccc2o1	1	2	3	3	-3	/	/
Cc1ccc(OCC(=O)NNC(=O)Cn2nnc(-c3ccccc3)n2)cc1	1	36	36	53*	32	41*	-4	Scp1 DSF=-8
O=C1c2ccccc2C(=O)N1Nc1ccc([N+](=O)[O-])cc1[N+](=O)[O-]	3	9	9	52*	18	46*	-4	Scp1 DSF=-15
Cn1nnnc1Sc1ncnc2scc(-c3ccc(-c4ccccc4)cc3)c12	17	1	5	-14	1	/	/
O=c1oc2ccccc2c2c1ccc1ccccc12	23	3	2	80*	1	25	-20
Oc1ccc(/C=N/Nc2ccnc3cc(Cl)ccc23)cc1O	4	48	-5	-7	2	/	/
CC1=NNC(=O)C1CCC(=O)N/N=C(\C)c1ccccc1 (stereo unspecified)	0	0	8	5	5	-3	-7
O=C(CSc1nnc2ccccn12)Nc1ccc2c(c1)OCO2	-1	0	-1	1	2	/	/

Screening data (PubChem)
